Source: PubChem (The Scripps Research Institute Molecular Screening Center)
UHRF1 binding – UHRF1 methyl-DNA binding inhibition; Q96T88; UHRF1 binding to methylated oligo, TR-FRET; inhibition, % at 4.4 µM; 370,000 tested, 0.75% active; in the data active = inhibition above about 21%;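 also: UHRF1 SRA domain binding a hemimethylated CpG hairpin DNA probe; 0% = median of test compound wells and 100% = reference inhibitor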
MBD2 inh – inhibitors of human MBD2 binding to methylated oligonucleotide. Q9UBB5. TR-FRET. inhibition, % at 4.4 µM. 370,000 tested, 0.31% active. AID 686964; in the data active = inhibition above about 13%
Target sequence (Q9UBB5 whole entry, looked up): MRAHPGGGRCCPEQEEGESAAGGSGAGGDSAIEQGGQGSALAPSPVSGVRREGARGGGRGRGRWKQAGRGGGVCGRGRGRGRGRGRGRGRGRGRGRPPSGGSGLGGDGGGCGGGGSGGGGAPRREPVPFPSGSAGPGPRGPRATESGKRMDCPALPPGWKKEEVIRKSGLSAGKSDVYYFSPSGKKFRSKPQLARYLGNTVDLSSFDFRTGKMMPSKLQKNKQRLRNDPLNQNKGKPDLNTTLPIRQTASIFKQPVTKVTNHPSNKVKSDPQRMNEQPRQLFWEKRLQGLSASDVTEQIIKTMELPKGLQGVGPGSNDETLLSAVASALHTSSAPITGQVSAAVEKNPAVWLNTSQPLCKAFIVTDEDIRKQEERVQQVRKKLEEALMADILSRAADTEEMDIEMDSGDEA
TDP2 absorb – TDP2 (human) inhibition, absorbance primary screen. recombinant TDP2, T5PNP hydrolysis, p-nitrophenol absorbance 415 nm. 370,000 tested, 0.34% active. O95551. AID 720702. inhibition, % at 12.8 µM;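 active = inhibition above the mean of all tested compounds plus 3 SD, set per campaign, cut at about 25% in these data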;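 also: 0% = DMSO with enzyme and 100% = buffer with substrate but no TDP2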
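System – recombinant human TDP2 · Quantity – TDP2 enzyme at 120 nM final · Doses – single concentration, 12.8 µM nominal, with 1% DMSO · Incubation – 2 h at 37 °C · Measured by – epi absorbance of p-nitrophenol freed from T5PNP by hydrolysis · Read-out – % inhibition relative to enzyme-containing and enzyme-free wells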
LEDGF integ inh – blocks HIV-1 LEDGF/p75-dependent DNA integration; AID 743269; inhibition, % at 3.7 µM; TR-FRET IN-LEDGF/p75 DNA integration, Eu/Cy5; 370,000 tested, 0.64% active;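 active = inhibition above the screen-wide mean plus 3 SD, cut at about 13% in these data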;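 also: signal is the Cy5 over europium emission ratio at 671 and 618 nm; 0% = plate median of compound wells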
IN multimer act – counter-screen for LEDGF/p75 integration inhibitors: HIV-1 integrase multimerization activators | shares compounds with LEDGF integ inh | 2,000 tested, 17% active | TR-FRET HIV-1 integrase multimerization, biochemical | activation, % at 7.7 µM; in the data active = activation above about 8.9%
TR-FRET interf – TR-FRET optical interference, LEDGF/p75 integration counter-screen. shares compounds with LEDGF integ inh. AID 1053135. TR-FRET optical interference counterscreen, HIV-1 IN multimerization. inhibition, % at 7.7 µM. 2,000 tested, under 10 active;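 active = inhibition above the mean over all tested compounds plus 3 SD, which no compound reached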;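 also: 0% = integrase with antibodies and DMSO and 100% = antibodies without integrase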
IN-LEDGF confirm – confirmation of HIV-1 LEDGF/p75-dependent integration inhibitors | 2,000 tested, 36% active | shares compounds with LEDGF integ inh | TR-FRET LEDGF/p75-dependent HIV-1 integration, biochemical | inhibition, % at 3.7 µM; in the data active = inhibition above about 14%
The depositor's hits bear a star. This is a sample that favours compounds with a hit; in the whole collection about 1.6% have one here.

Screening COc1ccccc1NC(=S)NNC(=O)c1ccccc1 returned UHRF1 binding -1, MBD2 inh 5, TDP2 absorb -14 and LEDGF integ inh -3.
Screening O=C(CSc1nc2ccccc2o1)NC(=O)NCc1ccccc1 returned UHRF1 binding 3, MBD2 inh 0, TDP2 absorb 1, LEDGF integ inh 29*, IN multimer act 1, TR-FRET interf -4 and IN-LEDGF confirm 0.
Screening O=C(NCCO)[C@H](Cc1ccccc1)NC1(C(=O)NCCc2c[nH]c3ccccc23)CCCCC1 returned UHRF1 binding 0, MBD2 inh 0, TDP2 absorb 3 and LEDGF integ inh -2.
`Cc1ccc(NCc2ccccc2O)cc1` gave UHRF1 binding -2, MBD2 inh 3, TDP2 absorb 8 and LEDGF integ inh -2.
For CC(=O)Nc1ccc(S(=O)(=O)NCCC(=O)OC(C)C(=O)NC2(C#N)CCCCC2)cc1 (configuration not stated) the results were UHRF1 binding 0, MBD2 inh 1, TDP2 absorb -5, LEDGF integ inh 67*, IN multimer act -1, TR-FRET interf 3 and IN-LEDGF confirm -8.
For CCC(NC(=O)CCCN1C(=O)COc2ccc(C)cc21)c1ccccc1 (configuration not stated) the results were UHRF1 binding -1, MBD2 inh -8, TDP2 absorb 1 and LEDGF integ inh 0.
For Cc1ccc(Nc2c([N+](=O)[O-])c(=O)oc3ccccc23)cc1C the results were UHRF1 binding 5, MBD2 inh 7, TDP2 absorb 0, LEDGF integ inh 14*, IN multimer act 3, TR-FRET interf -9 and IN-LEDGF confirm 12.
`COc1ccc(-n2c(C)cc(C=O)c2C)cc1Cl` gave UHRF1 binding 0, MBD2 inh -1, TDP2 absorb -9 and LEDGF integ inh 1.
`Oc1ccc(NCc2cccc(OCc3ccc(F)cc3)c2)cc1` gave UHRF1 binding -2, MBD2 inh -7, TDP2 absorb 14, LEDGF integ inh 14*, IN multimer act 5, TR-FRET interf -26 and IN-LEDGF confirm 26*.
`COC(=O)C1=C(C)N(C)C(=O)NC1c1cc2c(cc1[N+](=O)[O-])OCO2` (configuration not stated) gave UHRF1 binding 4, MBD2 inh -4, TDP2 absorb 8 and LEDGF integ inh 5.
O=C(C1CCC1)N1CCc2cc(S(=O)(=O)N3CCCC3)ccc21 was read as UHRF1 binding 0, MBD2 inh -1, TDP2 absorb 8 and LEDGF integ inh 0.
`Oc1ccc(Br)cc1-c1cc(-c2ccccc2Cl)[nH]n1` gave UHRF1 binding 6, MBD2 inh 7, TDP2 absorb -17, LEDGF integ inh 25*, IN multimer act 1, TR-FRET interf -6 and IN-LEDGF confirm -4.
`CC(C)C[C@H]1CNC(=O)C(=O)N1C[C@H](Cc1ccc(O)cc1)NC(=O)Cc1ccccc1` gave UHRF1 binding 3, MBD2 inh 4, TDP2 absorb 4, LEDGF integ inh 75*, IN multimer act 1, TR-FRET interf -3 and IN-LEDGF confirm -5.
CC(C)CNc1cccc2c1S(=O)(=O)N(Cc1cn(Cc3ccc(F)cc3)nn1)Cc1ccccc1O2 was read as UHRF1 binding 2, MBD2 inh 2, TDP2 absorb -5 and LEDGF integ inh -2.
Screening CCCCc1nc2ccccc2c(NC(=O)CN2CCCC2)c1CCC returned UHRF1 binding 7, MBD2 inh -1, TDP2 absorb 2 and LEDGF integ inh 6.
`CCOC(=O)N1CCN(C(=O)C[C@H]2C[C@@]3(C(=O)OC)C(=C[C@H](COCc4ccccc4)O[C@@H]3C)N(Cc3ccccc3)C2=O)CC1` gave UHRF1 binding 1, MBD2 inh 1, TDP2 absorb 7 and LEDGF integ inh 4.
Screening COc1cccc(C(C)(O)c2nc(-c3ccc(Cl)cc3)cs2)c1 (configuration not stated) returned UHRF1 binding 1, MBD2 inh 3, TDP2 absorb 0 and LEDGF integ inh -4.
Screening O=c1[nH][nH]c2c1C(c1ccc(F)cc1)OC(CCc1ccccc1)C2 (configuration not stated) returned UHRF1 binding -8, MBD2 inh -5, TDP2 absorb 1 and LEDGF integ inh 4.
For CCCCn1c(NC(=O)c2ccccc2)nc2ccccc21 the results were UHRF1 binding -6, MBD2 inh 0, TDP2 absorb -25, LEDGF integ inh 26*, IN multimer act -1, TR-FRET interf 7 and IN-LEDGF confirm 25*.
For CC(C)C[C@H]1COc2cc(N3CCCC3)ccc2S(=O)(=O)N1 the results were UHRF1 binding 2, MBD2 inh 0, TDP2 absorb 3 and LEDGF integ inh -3.
Screening COc1ccc(NC(=O)CSc2nc(O)cc(=O)n2-c2ccc(OC)cc2)cc1 returned UHRF1 binding -1, MBD2 inh 3, TDP2 absorb -8 and LEDGF integ inh 4.
For COCCN(CCOC)Cc1c(O)ccc2c1O/C(=C\c1ccc(C)o1)C2=O the results were UHRF1 binding 14, MBD2 inh -1, TDP2 absorb -10, LEDGF integ inh 40*, IN multimer act 13*, TR-FRET interf -45 and IN-LEDGF confirm 14*.
Cc1cccc(NC(=S)Nc2ccc(N3CCOCC3)cc2)c1C was read as UHRF1 binding 0, MBD2 inh -1, TDP2 absorb 19, LEDGF integ inh 21*, IN multimer act -2, TR-FRET interf 9 and IN-LEDGF confirm 6.
`C/C(=N\NC(=O)c1ccccc1[N+](=O)[O-])c1ccc(Br)s1` gave UHRF1 binding 2, MBD2 inh 2, TDP2 absorb -4, LEDGF integ inh 59*, IN multimer act -1, TR-FRET interf 4 and IN-LEDGF confirm -7.
Screening N#CC(c1c(Cl)cccc1N1CCCCC1)N1CCCCC1 (configuration not stated) returned UHRF1 binding -2, MBD2 inh -2, TDP2 absorb 10 and LEDGF integ inh -1.
Screening Clc1ccc2oc(-c3ccccc3)nc2c1 returned UHRF1 binding 9, MBD2 inh 2, TDP2 absorb 13, LEDGF integ inh 19*, IN multimer act 6, TR-FRET interf -20 and IN-LEDGF confirm 4.
Screening CCOC(=O)/C=C/C(=O)Nc1ccccc1-c1ccccc1NC(=O)/C=C/C(=O)OCC returned UHRF1 binding -2, MBD2 inh 0, TDP2 absorb 12, LEDGF integ inh 56*, IN multimer act 0, TR-FRET interf -1 and IN-LEDGF confirm -9.
